Experimental data as given in ChEMBL document CHEMBL1155270, “Modifications at the C-terminus to improve pyrrole-imidazole polyamide activity in cell culture” (J Med Chem, 2009).
Values belong to the compound of their own block, whether it stands above or below them. Activity calls are given as the source filed them. The calls are words filed in the database; no cut-off is given here.

Columns and labels:
[1] = tested on: LNCaP; experiment: Cytotoxicity against human LNCAP cells after 48 hrs by WST1 assay; type: functional, cell-based
How it was run: (§1)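 LNCaP cells were seeded at 10-15 × 10^2 per well and allowed to settle 48 h before polyamide was added as 2× media solutions (DMSO <0.1%). After 48 h exposure, media was replaced and cells recovered 24 h. WST-1 was added for 30 min and A450 read. Wells were corrected for media-only background and normalized to untreated controls.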

[2] = tested on: U-251; experiment: Cytotoxicity against human U251 cells at 0.002 to 10 uM after 48 hrs by WST1 assay; type: functional, cell-based
How it was run: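 U251 cells were plated at 10-15 × 10^2 per well. After 24 h, polyamide was added in 2× media, with a 10–0.002 μM range for the core-less oxime controls. Cells were treated 48 h, then given fresh media for 24 h recovery. WST-1 was read at 450 nm after 30 min, with background correction and normalization to untreated wells.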

[3] = tested on: LNCaP; experiment: Cytotoxicity against human LNCAP cells at 0.02 to 50 uM after 48 hrs by WST1 assay; type: functional, cell-based; how it was run: as §1
[4] = tested on: U-251; experiment: Cytotoxicity against human U251 cells after 48 hrs by WST1 assay; conditions: U-251, 48 h
[5] = tested on: Nucleic Acid; experiment: Binding affinity to 14mer DNA assessed as change in melting temperature by spectrophotometry; type: nucleic-acid assay
How it was run: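 Thermal melting of 14-mer oligonucleotide duplexes (HRE or ARE sequence) with and without polyamide, read by UV spectrophotometry in 1 cm quartz cuvettes with a thermostatted holder. Buffer was 10 mM sodium cacodylate, 10 mM KCl, 10 mM MgCl2, 5 mM CaCl2, pH 7.0. ΔTm is taken relative to the free duplex.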

[6] = tested on: LNCaP; experiment: Inhibition of desferrioxamine-induced VEGF mRNA expression in human LNCAP cells at 1 to 2 uM by quantitative RT-PCR analysis; type: functional, cell-based
[7] = tested on: U-251; experiment: Inhibition of desferrioxamine-induced VEGF mRNA expression in human U251 cells at 0.02 to 0.2 uM by quantitative RT-PCR analysis; type: functional, cell-based
How it was run: (§2)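 In U251 cells, induced VEGF mRNA was quantified by real-time RT-PCR after polyamide at 1, 0.2 and 0.02 μM, with DMSO ≤0.1%. Values were normalized to untreated induced cells; uninduced and DMSO-vehicle controls were run alongside.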

[8] = tested on: Nucleic Acid; experiment: Binding affinity to 5'-TTGCAGAACAGCAA-3' sequence of DNA assessed as change in melting temperature by spectrophotometry; type: nucleic-acid assay
[9] = tested on: LNCaP; experiment: Cytotoxicity against human LNCAP cells assessed as cell viability at 0.01 to 30 uM after 48 hrs by WST1 assay; type: functional; how it was run: as §1
[10] = tested on: LNCaP; experiment: Cytotoxicity against human LNCAP cells at 5 uM after 48 hrs by WST1 assay; type: functional, cell-based
[11] = tested on: LNCaP; experiment: Inhibition of dihydrotestosterone-induced prostate specific antigen expression in human LNCAP cells by quantitative RT-PCR analysis; type: functional, cell-based
How it was run: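 For gene-regulation IC50, DHT (1 nM)-induced LNCaP cells were dosed across 30–0.1 μM or 10–0.03 μM. PSA mRNA was quantified by real-time RT-PCR and normalized to induced untreated cells. Isotherms from three independent experiments were fitted with a modified Hill equation.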

[12] = tested on: LNCaP; experiment: Selectivity ratio of IC50 for human LNCAP cells to IC50 for inhibition of dihydrotestosterone-induced prostate specific antigen expression in human LNCAP cells; type: functional
How it was run: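 Ratio of WST-1 growth-inhibition IC50 (48 h exposure, 24 h recovery, LNCaP) to PSA gene-regulation IC50. The gene-regulation IC50 came from Hill-fitted RT-PCR isotherms in 1 nM DHT-induced LNCaP cells, three independent experiments.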

[13] = tested on: LNCaP; experiment: Inhibition of dihydrotestosterone-induced prostate specific antigen expression in human LNCAP cells at 1 uM by quantitative RT-PCR analysis; type: functional, cell-based
How it was run: (§3)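 LNCaP cells were induced with 1 nM DHT and PSA mRNA measured by quantitative real-time RT-PCR. Oxime-linked polyamides were given at 5, 1 and 0.1 μM, and unconjugated controls at 5 μM, with DMSO ≤0.1%. Expression was normalized to untreated DHT-induced cells; uninduced and DMSO controls were included.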

[14] = tested on: LNCaP; experiment: Inhibition of dihydrotestosterone-induced prostate specific antigen expression in human LNCAP cells at 5 uM by quantitative RT-PCR analysis; type: functional; how it was run: as §3
[15] = tested on: LNCaP; experiment: Inhibition of dihydrotestosterone-induced prostate specific antigen expression in human LNCAP cells at 0.1 to 5 uM by quantitative RT-PCR analysis; type: functional, cell-based; how it was run: as §3
[16] = tested on: U-251; experiment: Inhibition of desferrioxamine-induced VEGF mRNA expression in human U251 cells at 1 uM by quantitative RT-PCR analysis; type: functional; how it was run: as §2
[17] = tested on: Nucleic Acid; experiment: Binding affinity to 5'-GTGCATACGTGGGC-3' sequence of DNA assessed as change in melting temperature by spectrophotometry; type: nucleic-acid assay
[18] = tested on: LNCaP; experiment: Inhibition of desferrioxamine-induced VEGF mRNA expression in human LNCAP cells at 10 uM by quantitative RT-PCR analysis; type: functional
How it was run: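 DFO-induced VEGF mRNA was measured in LNCaP cells by quantitative real-time RT-PCR, following the LNCaP PSA protocol but with non-charcoal-stripped FBS. Polyamide doses were 10, 2 and 0.2 μM, with DMSO ≤0.1%. Levels were normalized to untreated induced cells; untreated uninduced and DMSO controls were included.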

Structure (SMILES): CC(=O)NCCCO/N=C\c1ccc(F)cc1
IC50 [1]: > 50 µM
Activity [2]: inactive
Activity [3]: inactive
IC50 [4]: > 10 µM

Structure (SMILES): Cn1cc(NC(=O)c2cc(NC(=O)c3cc(NC(=O)c4nc(NC(=O)[C@H](N)CCNC(=O)c5nc(NC(=O)c6cc(NC(=O)c7nc(NC(=O)c8nccn8C)cn7C)cn6C)cn5C)cn4C)cn3C)cn2C)cc1C(=O)NCCCO/N=C\c1cccc(F)c1
ΔTm [5]: 0.9 °C
inhibition [6]: Active
inhibition [7]: Active

Structure (SMILES): Cn1cc(NC(=O)c2cc(NC(=O)c3cc(NC(=O)c4nc(NC(=O)[C@H](N)CCNC(=O)c5cc(NC(=O)c6cc(NC(=O)c7cc(NC(=O)c8nccn8C)cn7C)cn6C)cn5C)cn4C)cn3C)cn2C)cc1C(=O)NCCCCCCCNC(=O)c1cccc(C(=O)O)c1
IC50 [1]: > 30 µM
ΔTm [8]: 10.4 °C
Activity [9]: <50%

Structure (SMILES): Cn1cc(NC(=O)c2cc(NC(=O)c3cc(NC(=O)c4nc(NC(=O)[C@H](N)CCNC(=O)c5cc(NC(=O)c6cc(NC(=O)c7cc(NC(=O)c8nccn8C)cn7C)cn6C)cn5C)cn4C)cn3C)cn2C)cc1C(=O)NCCCO/N=C\c1cccc(C(=O)O)c1
IC50 [1]: 1.7 µM
Activity [10]: Active
ΔTm [8]: 11.5 °C
IC50 [11]: 0.3 µM
Ratio IC50 [12]: 6.1
inhibition [13]: Active
inhibition [14]: Active

Structure (SMILES): Cn1cc(NC(=O)c2cc(NC(=O)c3cc(NC(=O)c4nc(NC(=O)[C@H](N)CCNC(=O)c5cc(NC(=O)c6cc(NC(=O)c7cc(NC(=O)c8nccn8C)cn7C)cn6C)cn5C)cn4C)cn3C)cn2C)cc1C(=O)NCCCON
ΔTm [8]: 11.2 °C
inhibition at 5 µM [14]: 50%

Structure (SMILES): Cn1cc(NC(=O)c2cc(NC(=O)c3cc(NC(=O)c4nc(NC(=O)[C@H](N)CCNC(=O)c5nc(NC(=O)c6cc(NC(=O)c7nc(NC(=O)c8nccn8C)cn7C)cn6C)cn5C)cn4C)cn3C)cn2C)cc1C(=O)NCCCO/N=C\c1cccc(C(=O)O)c1
ΔTm [5]: 0.8 °C
inhibition [6]: Active
inhibition [7]: Active

Structure (SMILES): Cn1cc(NC(=O)c2cc(NC(=O)c3nc(NC(=O)c4cc(NC(=O)[C@H](N)CCNC(=O)c5nc(NC(=O)c6cc(NC(=O)c7cc(NC(=O)c8nccn8C)cn7C)cn6C)cn5C)cn4C)cn3C)cn2C)cc1C(=O)NCCCON
ΔTm [5]: 2 °C
inhibition at 5 µM [14]: 10%

Structure (SMILES): CC(=O)NCCCO/N=C\c1cccc(C(=O)O)c1
IC50 [1]: > 50 µM
Activity [2]: inactive
Activity [3]: inactive
IC50 [4]: > 10 µM

Structure (SMILES): NCCCO/N=C\c1cccc(C(=O)O)c1
IC50 [1]: > 50 µM
Activity [2]: inactive
Activity [3]: inactive
IC50 [4]: > 10 µM

Structure (SMILES): CN(CCCNC(=O)c1cccc(C(=O)O)c1)CCCNC(=O)c1cc(NC(=O)c2cc(NC(=O)c3nc(NC(=O)c4cc(NC(=O)[C@H](N)CCNC(=O)c5nc(NC(=O)c6cc(NC(=O)c7cc(NC(=O)c8sccc8Cl)cn7C)cn6C)cn5C)cn4C)cn3C)cn2C)cn1C
inhibition [16]: Active
ΔTm [17]: 11.7 °C

Structure (SMILES): Cn1cc(NC(=O)c2cc(NC(=O)c3cc(NC(=O)c4nc(NC(=O)[C@H](N)CCNC(=O)c5cc(NC(=O)c6cc(NC(=O)c7cc(NC(=O)c8nccn8C)cn7C)cn6C)cn5C)cn4C)cn3C)cn2C)cc1C(=O)NCCCO/N=C\c1cccc(F)c1
IC50 [1]: 0.6 µM
Activity [10]: Active
ΔTm [8]: 12.5 °C
inhibition [14]: Active

Structure (SMILES): Cn1cc(NC(=O)c2cc(NC(=O)c3cc(NC(=O)c4nc(NC(=O)[C@H](N)CCNC(=O)c5cc(NC(=O)c6cc(NC(=O)c7cc(NC(=O)c8nccn8C)cn7C)cn6C)cn5C)cn4C)cn3C)cn2C)cc1C(=O)NCCCNC(=O)c1cccc(C(=O)O)c1
IC50 [1]: > 30 µM
ΔTm [8]: 11.1 °C
Activity [9]: <50%

Structure (SMILES): NCCCO/N=C\c1ccc(F)cc1
IC50 [1]: > 50 µM
Activity [2]: inactive
Activity [3]: inactive
IC50 [4]: > 10 µM

Continued, in another order:

ΔTm [5]: 0.8 °C
Structure (SMILES): Cn1cc(NC(=O)c2cc(NC(=O)c3cc(NC(=O)c4nc(NC(=O)[C@H](N)CCNC(=O)c5nc(NC(=O)c6cc(NC(=O)c7nc(NC(=O)c8nccn8C)cn7C)cn6C)cn5C)cn4C)cn3C)cn2C)cc1C(=O)NCCCO/N=C\c1ccc(F)cc1
inhibition [6]: Active
inhibition [7]: Active

ΔTm [5]: 4 °C
Structure (SMILES): Cn1cc(NC(=O)c2cc(NC(=O)c3nc(NC(=O)c4cc(NC(=O)[C@H](N)CCNC(=O)c5nc(NC(=O)c6cc(NC(=O)c7cc(NC(=O)c8nccn8C)cn7C)cn6C)cn5C)cn4C)cn3C)cn2C)cc1C(=O)NCCCO/N=C\c1cccc(F)c1
IC50 [1]: ≥ 30 µM
inhibition [15]: Active
Activity [9]: <50%

ΔTm [5]: 3.4 °C
Structure (SMILES): Cn1cc(NC(=O)c2cc(NC(=O)c3nc(NC(=O)c4cc(NC(=O)[C@H](N)CCNC(=O)c5nc(NC(=O)c6cc(NC(=O)c7cc(NC(=O)c8nccn8C)cn7C)cn6C)cn5C)cn4C)cn3C)cn2C)cc1C(=O)NCCCO/N=C\c1ccc(F)cc1
IC50 [1]: ≥ 30 µM
inhibition [15]: Active
Activity [9]: <50%

ΔTm [17]: 9.4 °C
Structure (SMILES): Cn1cc(NC(=O)c2cc(NC(=O)c3nc(NC(=O)c4cc(NC(=O)[C@H](N)CCNC(=O)c5nc(NC(=O)c6cc(NC(=O)c7cc(NC(=O)c8sccc8Cl)cn7C)cn6C)cn5C)cn4C)cn3C)cn2C)cc1C(=O)NCCCO/N=C\c1cccc(F)c1
inhibition at 10 µM [18]: 80%
inhibition at 1 µM [16]: 60%
inhibition [7]: Active

IC50 [11]: 0.6 µM
ΔTm [5]: 13.1 °C
Structure (SMILES): Cn1cc(NC(=O)c2cc(NC(=O)c3cc(NC(=O)c4nc(NC(=O)[C@H](N)CCNC(=O)c5cc(NC(=O)c6cc(NC(=O)c7cc(NC(=O)c8nccn8C)cn7C)cn6C)cn5C)cn4C)cn3C)cn2C)cc1C(=O)NCCCO/N=C\c1ccc(F)cc1
IC50 [1]: 0.4 µM
Activity [10]: Active
Ratio IC50 [12]: 0.7
inhibition [13]: Active
inhibition [14]: Active

ΔTm [17]: 10.5 °C
Structure (SMILES): Cn1cc(NC(=O)c2cc(NC(=O)c3nc(NC(=O)c4cc(NC(=O)[C@H](N)CCNC(=O)c5nc(NC(=O)c6cc(NC(=O)c7cc(NC(=O)c8sccc8Cl)cn7C)cn6C)cn5C)cn4C)cn3C)cn2C)cc1C(=O)NCCCO/N=C\c1ccc(F)cc1
inhibition at 10 µM [18]: 80%
inhibition at 1 µM [16]: 60%
inhibition [7]: Active

ΔTm [17]: 11.4 °C
Structure (SMILES): Cn1cc(NC(=O)c2cc(NC(=O)c3nc(NC(=O)c4cc(NC(=O)[C@H](N)CCNC(=O)c5nc(NC(=O)c6cc(NC(=O)c7cc(NC(=O)c8sccc8Cl)cn7C)cn6C)cn5C)cn4C)cn3C)cn2C)cc1C(=O)NCCCO/N=C\c1cccc(C(=O)O)c1
inhibition at 10 µM [18]: 80%
inhibition at 1 µM [16]: 60%
inhibition [7]: Active
